# Reference: PubChem BioAssay
# The source made the active and inactive calls. Unless noted, no stated cut-off is given here; in the data, active means inhibition above about 30%; inactive means the rest.
# What was measured:
# [1] = HUVEC growth inhibition – cell-based, human, primary screen (AID 575;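 active means viability at or below 30% in both replicate assays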;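 further: 100% = median of untreated cell wells with 0.1% DMSO on each plate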); conditions: HUVEC proliferation, CellTiter-Glo luminescence, 72 h; at 10 µM; stronger effect = lower value
# In short: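 System: primary human umbilical vein endothelial cells; Quantity: 1250 endothelial cells in each well; Buffer or medium: supplemented EBM, 2% fetal bovine serum; Doses: one dose, 10 µM final, 0.1% DMSO; Incubation: 72 h compound incubation; Technique: ATP-based CellTiter-Glo luminescent read; Evaluation: percent of median DMSO-control luminescence; Controls: vehicle and MePR control wells.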
# [2] = growth inhibitors of H69AR lung tumor, primary screen, human, duplicate replicates (AID 580;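 active means viability at or under a set limit in both replicates, limit being median viability minus 3 SD, cut at about 48% in these data, passing the limit was not always enough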;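 further: 100% = mean luminescence of untreated wells and 0% = no signal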); conditions: H69AR lung tumor cells viability, ATP luminescence, 72 h; at 10 µM; stronger effect = lower value
# [3] = reversal of MRP1-mediated doxorubicin resistance, pilot screen, H69AR cells, doxorubicin co-treatment (AID 601;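 active means viability loss from added drug above about 55%, and viability with drug at most 40%, in both replicates, limit read from the data, passing the limit was not always enough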); conditions: CellTiter-Glo, 72 h, at 10 µM; for differential viability (reversal): stronger effect = higher value
# [4] = 384-well plate pilot, post-Golgi transport modulator project, inhibition of yeast transport mutant growth (AID 636; in the data active means inhibition above about 31%); conditions: absorbance 615 nm, about 18 h, stronger effect = higher value
# [5] = growth suppression of yeast trafficking mutant, preliminary HTS, modulators of trafficking downstream of Golgi apparatus project, 1536-format plate, OD 615 nm (AID 637); conditions: yeast transport mutant growth, absorbance 615 nm, 18 h; stronger effect = higher value
# [6] = H69AR cells + 2 uM doxorubicin, measured here: viability with 2 uM doxorubicin, stronger effect = lower value
# [7] = H69AR cells, compound alone cytotoxicity
SMILES,viability [1],viability [2],differential viability (reversal) ([3]; H69AR cells + 2 uM doxorubicin),"viability [3, 6] [%]","viability [3, 7] [%]",inhibition [4],inhibition [5]
CCCCC(CC)Cn1c2nc3ccccc3nc2c2c(=N)oc(C)nc21 (stereo not given),3.36% (active),1.91% (active),-0.33% (inactive),2.24,1.91,-2.63% (inactive),1.59% (inactive)
COC(=O)Cn1cc(C(=O)c2cccs2)c2ccccc21,103% (inactive),96.4% (inactive),9.54% (inactive),86.9,96.4,-2.34% (inactive),1.43% (inactive)
CCc1nnc(NC(=O)OCc2ccccc2)s1,106% (inactive),102% (inactive),7.5% (inactive),94.9,102,-0.91% (inactive),11.4% (inactive)
Cc1ccc(-c2[nH]nc3c2C(c2ccoc2)C(C#N)=C(N)O3)cc1C (stereo not given),90.2% (inactive),86.7% (inactive),0.74% (inactive),86,86.7,-1.45% (inactive),-1.27% (inactive)
CN(c1ccccc1C(=O)N1CCN(c2cccc(Cl)c2)CC1)S(C)(=O)=O,108% (inactive),93.8% (inactive),-0.775% (inactive),94.5,93.8,-6.53% (inactive),1.43% (inactive)
Cc1nc(SCC(=O)c2c[nH]c3ccccc23)n[nH]1,81.1% (inactive),95.9% (inactive),14.5% (inactive),81.4,95.9,-7.5% (inactive),-0.32% (inactive)
Cc1cc(C)c2c(N)c(C(=O)c3ccccc3)oc2n1,80.2% (inactive),90.4% (inactive),-1.71% (inactive),92.1,90.4,-7.6% (inactive),2.22% (inactive)
C=CCn1c(=O)c(C(=O)Nc2ccccc2C(=O)OCC)c(O)c2ccccc21,84.3% (inactive),33% (active),-26.9% (inactive),60,33,-7.2% (inactive),6.83% (inactive)
CC1(C)C2CCC1(CS(=O)(=O)NCc1ccc(C(=O)O)cc1)C(=O)C2 (stereo not given),103% (inactive),108% (inactive),23.7% (inactive),84.2,108,-0.39% (inactive),3.33% (inactive)
COC(=O)c1[nH]c2c(c1C)C(=O)CC(c1cccs1)C2 (stereo not given),44.9% (inactive),36.7% (active),-39.3% (inactive),76,36.7,-6.05% (inactive),4.13% (inactive)
COC(=O)c1[nH]c2ccc(C)cc2c1NC(=O)CN1CCCc2ccccc21,48.2% (inactive),67.6% (inactive),-15.6% (inactive),83.2,67.6,-5.73% (inactive),0.79% (inactive)
CCN(CC)CCN1C(=O)C(O)=C(C(=O)c2cccs2)C1c1ccc(C)o1 (stereo not given),98.7% (inactive),98.6% (inactive),5.08% (inactive),93.6,98.6,-4.13% (inactive),-1.11% (inactive)
Cc1cc(C)n(-c2ccc3cccc(NS(C)(=O)=O)c3n2)n1,14.3% (active),27.6% (active),-22.8% (inactive),50.4,27.6,-6% (inactive),7.46% (inactive)
O=C(Nc1nc(-c2ccc(S(=O)(=O)N3CCCCCC3)cc2)cs1)c1cccs1,73.6% (inactive),64.6% (inactive),-4.63% (inactive),69.2,64.6,-6.62% (inactive),-3.81% (inactive)
CCN(CC(=O)Nc1c(C(=O)OC)[nH]c2ccccc12)c1ccc2c(c1)OCO2,67.8% (inactive),72% (inactive),-6.82% (inactive),78.8,72,-5.2% (inactive),-2.22% (inactive)
CC(=O)NC1=NC(=O)/C(=C/N2CCCCC2)S1,99.5% (inactive),95.9% (inactive),5.1% (inactive),90.8,95.9,-1.97% (inactive),-2.22% (inactive)
Cc1ccc(C(=O)CSc2nnc(CNc3ccc(C)cc3C)o2)cc1,81.7% (inactive),81.2% (inactive),0.795% (inactive),80.4,81.2,-0.92% (inactive),-10.5% (inactive)
COC(=O)c1cc(Br)ccc1-c1ccc(/C=N/n2nnnc2N)o1,58.1% (inactive),80.6% (inactive),14% (inactive),66.7,80.6,-2.47% (inactive),6.51% (inactive)
Cc1ccc(NC(=O)c2ccco2)c(NC(=O)c2cccs2)c1,92% (inactive),88.8% (inactive),-1.08% (inactive),89.9,88.8,-3.73% (inactive),8.57% (inactive)
CC(CN1CCCCC1)OC(=O)c1ccc(Cl)cc1Cl (stereo not given),96.7% (inactive),92.9% (inactive),7.05% (inactive),85.9,92.9,0.53% (inactive),-3.65% (inactive)
Nc1nc2ccccc2n1/N=C/c1ccc(Br)cc1,72.4% (inactive),86.8% (inactive),4.02% (inactive),82.8,86.8,-3.95% (inactive),8.57% (inactive)
Cc1ccc(NC(=O)c2ccccc2F)nc1,68.1% (inactive),90.9% (inactive),-6.37% (inactive),97.2,90.9,-4.93% (inactive),1.11% (inactive)
O=C(NCc1ccco1)c1noc2c1CCCCC2,96.4% (inactive),78.4% (inactive),5.79% (inactive),72.6,78.4,-3.64% (inactive),-0.95% (inactive)

SMILES,viability [1],viability [2],differential viability (reversal) ([3]; H69AR cells + 2 uM doxorubicin),"viability [3, 6] [%]","viability [3, 7] [%]",inhibition [4],inhibition [5]
CCOC(=O)C1CCCN(C(=O)CNS(=O)(=O)c2ccc(Br)s2)C1 (stereo not given),108% (inactive),95.7% (inactive),17.7% (inactive),78,95.7,-6.71% (inactive),4.13% (inactive)
CCOC(=O)Cc1csc(NC(=O)CSc2nnc(C)n2C)n1,108% (inactive),95.2% (inactive),5.79% (inactive),89.4,95.2,6.27% (inactive),-5.4% (inactive)
COc1ccc(CN2C(=O)c3ccccc3C2C(=O)NC2CCCC2)c(OC)c1 (stereo not given),104% (inactive),86.2% (inactive),1.22% (inactive),84.9,86.2,0.53% (inactive),-4.6% (inactive)
CCOC(=O)c1ccc(NC(=O)N2CCN(CCc3ccccc3)CC2)cc1,91.7% (inactive),101% (inactive),10.2% (inactive),90.4,101,-2.11% (inactive),-0.32% (inactive)
O=C(O)c1cccn2c(=O)c3ccccc3nc12,101% (inactive),95.8% (inactive),4.45% (inactive),91.4,95.8,-2.8% (inactive),-2.22% (inactive)
CCOC(=O)C1CCCN(S(=O)(=O)c2cccs2)C1 (stereo not given),110% (inactive),109% (inactive),12.7% (inactive),96.7,109,0.66% (inactive),-6.03% (inactive)
O=S1(=O)C=C(Sc2nc3ccccc3s2)c2ccccc21,9.16% (active),1.38% (active),0.39% (inactive),0.99,1.38,37.3% (active),55.6% (active)
O=C(O)CCc1ccc(-c2cccs2)n1NC(=O)c1ccco1,105% (inactive),96.8% (inactive),8.25% (inactive),88.5,96.8,0.39% (inactive),9.05% (inactive)
COc1ccc2oc(C)c(C(=O)Cn3ccnc3)c2c1,92.8% (inactive),87.8% (inactive),-2.3% (inactive),90.1,87.8,1.69% (inactive),24.8% (inactive)
CCCC(CCC)n1[nH]c(=O)c2c(C)cc(C)nc21,108% (inactive),104% (inactive),1.53% (inactive),103,104,0.26% (inactive),-3.17% (inactive)
COc1cc2c(cc1OC)CN(Cc1nc3ccsc3c(=O)[nH]1)CC2,99.5% (inactive),92.2% (inactive),7.59% (inactive),84.6,92.2,-2.73% (inactive),3.17% (inactive)
CCS(=O)(=O)c1ccc(S(=O)(=O)CC)s1,104% (inactive),104% (inactive),0.02% (inactive),104,104,-2.73% (inactive),-1.59% (inactive)
O=S(=O)(NCCc1ccncc1)c1cc(Br)ccc1F,97.5% (inactive),98.2% (inactive),13.4% (inactive),84.8,98.2,-3.9% (inactive),13.5% (inactive)
Cn1c(=O)[nH]c(=O)c2c1nc(NCCCn1ccnc1)n2Cc1cccc(Br)c1,90.3% (inactive),81.7% (inactive),8.09% (inactive),73.6,81.7,-5.47% (inactive),0.95% (inactive)
CCOC(=O)CC(C#N)c1cn(C)c2ccccc12 (stereo not given),86.6% (inactive),88% (inactive),-4.15% (inactive),92.2,88,-6.58% (inactive),-4.6% (inactive)
O=C(CN1C(=O)CCS(=O)(=O)c2ccccc21)NCc1ccc(F)cc1,85% (inactive),98.4% (inactive),3.11% (inactive),95.3,98.4,-5.2% (inactive),-3.81% (inactive)
O=C(O)c1ccc(-n2nc(C(F)(F)F)c3c2-c2ccoc2CC3)cc1,70.8% (inactive),97% (inactive),9.15% (inactive),87.9,97,0.39% (inactive),-1.43% (inactive)
CCOC(=O)C1=C(C)N(C)C(C)=C(C(=O)OCC)C1c1cccnc1,97.5% (inactive),92.4% (inactive),0.9% (inactive),91.5,92.4,0.79% (inactive),-1.75% (inactive)
C=C(C)COc1ccc(-c2n[nH]c(C)c2-c2ccccc2)c(O)c1,2.96% (active),21.1% (active),7.88% (inactive),13.2,21.1,-1.69% (inactive),9% (inactive)
Cc1nc2ccc(NC(=O)NCc3ccco3)cc2s1,103% (inactive),90.6% (inactive),7.41% (inactive),83.2,90.6,-4.67% (inactive),9.37% (inactive)
CCC(=O)c1ccc(OCC(=O)N2CCc3cc(OC)c(OC)cc3C2)cc1,101% (inactive),82.9% (inactive),-11.2% (inactive),94.1,82.9,-2.34% (inactive),-4.6% (inactive)
O=C(O)C1CSC2c3ccccc3C(=O)N12 (stereo not given),104% (inactive),103% (inactive),15.4% (inactive),87.6,103,-1.04% (inactive),3.81% (inactive)
